Measurements reported in the RNAGym collection of RNA variant scans (doi:10.1126/science.aae0568).
This sample holds only a part of the variants without activity.

B1: tRNA (parent)
chain: GUUCCGUUGGCGUAAUGGUAACGCGUCUCCCUCCUAAGGAGAAGACUGCGGGUUCGAGUCCCGUACGGAACG

Variants of: B1
Test: yeast fitness relative to wild type (ratio to wild type); higher = fitter; tRNA-Arg(CCU), competitive growth, 37 C, YPD
Procedure, shortened: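 Genotype frequency changes were the basis for Darwinian fitness relative to wild type. The frequencies came from 100-nucleotide paired-end sequencing of gene amplicons from the start population and each end population of pooled yeast strains with tRNA-Arg(CCU) gene variants at the native locus. Competition ran in YPD at 37°C for 24 hours in six replicates, genotypes needed ≥ 100 starting reads, and estimates < 0.5 were set to 0.5.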

G10A C11A U16G G38A A42U and G10A C11G C30G A57G G58A U59A cannot be ordered by yeast fitness: at most 0.5 for the first, at most 0.5 for the second.

First: G10A C11G C60A G67U
Second: G10A C11G G41C A45U
The yeast fitness of the first is higher: 0.512 for the first, at most 0.5 for the second.

G10A C11G U28A C33U G38A C49U and G10A C11U A15G C30U C60G cannot be ordered by yeast fitness: at most 0.5 for the first, at most 0.5 for the second.

G10A C11U A43U C60U and G10A C11U C22U A57U cannot be ordered by yeast fitness: at most 0.5 for the first, at most 0.5 for the second.

First: G10A C11U C29A C34A G44A C66G
Second: G10A C11U G58C A65U
The yeast fitness of the first is higher: 0.545 for the first, at most 0.5 for the second.

Compared with G10A C22A, G10A C22G is lower in yeast fitness: 0.717 for the first, 0.637 for the second.

G10A C22G A37G G38A and G10A C22G A37G G38A G51C U53G cannot be ordered by yeast fitness: at most 0.5 for the first, at most 0.5 for the second.

G10A C22G C27U G56A and G10A C22U A45G cannot be ordered by yeast fitness: at most 0.5 for the first, at most 0.5 for the second.

First: G10A C22U G56C
Second: G10A C22U G56C A69U
The yeast fitness of the first is higher: 0.566 for the first, at most 0.5 for the second.

Compared with G10A C22U U47C, G10A C24A A45C A57U is higher in yeast fitness: at most 0.5 for the first, 0.63 for the second.

Compared with G10A C24A C27A A45G, G10A C24A G44A is higher in yeast fitness: at most 0.5 for the first, 0.553 for the second.

First: G10A C24A G44A A65U
Second: G10A C24G A40G C46G
The yeast fitness of the first is lower: at most 0.5 for the first, 0.556 for the second.

First: G10A C24G A43G
Second: G10A C24G C27U
The yeast fitness of the first is lower: at most 0.5 for the first, 0.547 for the second.

First: G10A C24G C34U
Second: G10A C24G C62U
The yeast fitness of the first is lower: at most 0.5 for the first, 0.54 for the second.

First: G10A C24G U47C C62U
Second: G10A C24U A36C A69C
The yeast fitness of the first is lower: at most 0.5 for the first, 0.534 for the second.

G10A C24U C27G and G10A C24U G41A C49U U53A C66G cannot be ordered by yeast fitness: at most 0.5 for the first, at most 0.5 for the second.

Compared with G10A C27A, G10A C27A A36U A37U G48C is lower in yeast fitness: 0.801 for the first, at most 0.5 for the second.

G10A C27A C34U A57G and G10A C27A U35C cannot be ordered by yeast fitness: at most 0.5 for the first, at most 0.5 for the second.

G10A C27G C55A C61A and G10A C27G G48C C62A cannot be ordered by yeast fitness: at most 0.5 for the first, at most 0.5 for the second.

G10A C27G G63C and G10A C27G U35A A45U G67A cannot be ordered by yeast fitness: at most 0.5 for the first, at most 0.5 for the second.

Going from G10A C27U U28C C30A G48A G50A to G10A C29A C34G A43C C60G C66U, the yeast fitness falls from 0.985 to at most 0.5.

First: G10A C29A C55G A65G
Second: G10A C29G
The yeast fitness of the first is higher: 0.649 for the first, 0.522 for the second.

G10A C29G C33U and G10A C29G G56C U59A cannot be ordered by yeast fitness: at most 0.5 for the first, at most 0.5 for the second.

G10A C29G U53A G56C C62G A69C and G10A C29U C31U G48C U54A cannot be ordered by yeast fitness: at most 0.5 for the first, at most 0.5 for the second.

First: G10A C29U C49U G56A
Second: G10A C29U G44C C60U
The yeast fitness of the first is higher: 0.633 for the first, at most 0.5 for the second.

G10A C30A A43C A57U and G10A C30A A70G cannot be ordered by yeast fitness: at most 0.5 for the first, at most 0.5 for the second.

First: G10A C30A G41C C60G A70U
Second: G10A C30G A36C G58A
The yeast fitness of the first is higher: 0.645 for the first, at most 0.5 for the second.

G10A C30G C60G G63A A65U C66U and G10A C30U A43U C55A cannot be ordered by yeast fitness: at most 0.5 for the first, at most 0.5 for the second.

First: G10A C30U C46A
Second: G10A C30U C46A C66U
The yeast fitness of the first is higher: 0.695 for the first, at most 0.5 for the second.

Compared with G10A C30U C60G, G10A C30U G50A is higher in yeast fitness: at most 0.5 for the first, 0.529 for the second.

Going from G10A C30U G50A A70U to G10A C30U G63A, the yeast fitness rises from at most 0.5 to 0.538.

First: G10A C30U U47A G67C
Second: G10A C31A
The yeast fitness of the first is lower: at most 0.5 for the first, 0.637 for the second.

G10A C31A A37C and G10A C31A C55U G63A cannot be ordered by yeast fitness: at most 0.5 for the first, at most 0.5 for the second.

First: G10A C31A G41A A45U G58C
Second: G10A C31U
The yeast fitness of the first is lower: at most 0.5 for the first, 0.662 for the second.

G10A C31U A40C G48A and G10A C31U A42G cannot be ordered by yeast fitness: at most 0.5 for the first, at most 0.5 for the second.

Compared with G10A C31U A65U, G10A C31U G38C is lower in yeast fitness: 0.566 for the first, 0.512 for the second.

Going from G10A C31U G38C G41A G63A G68C A69G to G10A C31U G38C G63A G68C A69G, the yeast fitness rises from at most 0.5 to 0.578.

G10A C31U G38C G67A and G10A C31U G44C A69U cannot be ordered by yeast fitness: at most 0.5 for the first, at most 0.5 for the second.

G10A C33A U35C C60A and G10A C33U A65C cannot be ordered by yeast fitness: at most 0.5 for the first, at most 0.5 for the second.

Going from G10A C33U C49U to G10A C33U G44C A45G, the yeast fitness falls from 0.663 to at most 0.5.

G10A C33U G50A and G10A C33U G56C C66A cannot be ordered by yeast fitness: at most 0.5 for the first, at most 0.5 for the second.

G10A C34G and G10A C34G A40C C46G cannot be ordered by yeast fitness: at most 0.5 for the first, at most 0.5 for the second.

Compared with G10A C34G G44C U47C G52A U53C C61U, G10A C46A is higher in yeast fitness: at most 0.5 for the first, 0.677 for the second.

Going from G10A C46G A65C to G10A C55A G68C, the yeast fitness falls from 0.597 to at most 0.5.

Going from G10A C55G to G10A C55U, the yeast fitness falls from 0.605 to 0.559.

Compared with G10A C60G A69G, G10A C60G G67A is lower in yeast fitness: 0.616 for the first, at most 0.5 for the second.

Going from G10A C61A A69C A70C to G10A C62U C66U, the yeast fitness rises from at most 0.5 to 0.617.

Compared with G10A C62U G67C, G10A C66A G67C is lower in yeast fitness: 0.636 for the first, at most 0.5 for the second.

G10A G12A C34U A45U C49G and G10A G12A G17U U28C U54C cannot be ordered by yeast fitness: at most 0.5 for the first, at most 0.5 for the second.

G10A G12A G52A C66U and G10A G12A U16A G18A A45U cannot be ordered by yeast fitness: at most 0.5 for the first, at most 0.5 for the second.

First: G10A G12C C31U
Second: G10A G17A A36G G38C A45U C46U G67U
The yeast fitness of the first is higher: 0.62 for the first, at most 0.5 for the second.

G10A G17A C29A C34G A43C C60G and G10A G17A C30G G67U cannot be ordered by yeast fitness: at most 0.5 for the first, at most 0.5 for the second.

Compared with G10A G17A C30G U35A G50A, G10A G17A C61A C62U A65U A69C is lower in yeast fitness: 0.626 for the first, at most 0.5 for the second.

G10A G17A U19A C29U C34G and G10A G17A U19A C29U C66U cannot be ordered by yeast fitness: at most 0.5 for the first, at most 0.5 for the second.

G10A G17A U28C C31G G67C and G10A G17C A69U cannot be ordered by yeast fitness: at most 0.5 for the first, at most 0.5 for the second.

Compared with G10A G17C C30G C33G, G10A G17C C30G C33G A45U G52A A70U is lower in yeast fitness: 0.578 for the first, at most 0.5 for the second.

First: G10A G17C C30G C33G C61A A69U
Second: G10A G17C C30G C33G G68C
The yeast fitness of the first is higher: 0.581 for the first, at most 0.5 for the second.

G10A G17C C31U G44A C46A and G10A G23C A45G A65U cannot be ordered by yeast fitness: at most 0.5 for the first, at most 0.5 for the second.

Going from G10A G23C C29U A36C to G10A G23C C29U A36C C49G A70C, the yeast fitness rises from 0.532 to 0.553.

Compared with G10A G25A C62U, G10A G25C is higher in yeast fitness: at most 0.5 for the first, 0.656 for the second.

G10A G25U A36U A43G C60U and G10A G38A A45G A70G cannot be ordered by yeast fitness: at most 0.5 for the first, at most 0.5 for the second.

G10A G38C G50A A69G and G10A G38C G67U cannot be ordered by yeast fitness: at most 0.5 for the first, at most 0.5 for the second.

G10A G38U G67C and G10A G38U G67U cannot be ordered by yeast fitness: at most 0.5 for the first, at most 0.5 for the second.

Going from G10A G39A A65C C66G to G10A G39C A70G, the yeast fitness rises from 0.556 to 0.589.

First: G10A G41A A42C G50C A70G
Second: G10A G41A C49U U53A
The yeast fitness of the first is higher: 0.533 for the first, at most 0.5 for the second.

Going from G10A G41A C49U U53A C66G to G10A G44A C66U, the yeast fitness falls from 0.537 to 0.534.

G10A G44A U54C G67C and G10A G48A C55A cannot be ordered by yeast fitness: at most 0.5 for the first, at most 0.5 for the second.

G10A G50A G51A and G10A G50A U59A C61A cannot be ordered by yeast fitness: at most 0.5 for the first, at most 0.5 for the second.

Going from G10A G50A U59A C61A C66G to G10A G51A C66U, the yeast fitness falls from 0.606 to at most 0.5.

Going from G10A G52A to G10A G52C, the yeast fitness falls from 0.53 to 0.528.

First: G10A G56A A69U
Second: G10A G58A
The yeast fitness of the first is lower: 0.601 for the first, 0.767 for the second.

First: G10A G58C A65U
Second: G10A G58C A70U
The yeast fitness of the first is lower: at most 0.5 for the first, 0.701 for the second.

Compared with G10A G68A A70G, G10A U13A is higher in yeast fitness: 0.596 for the first, 0.684 for the second.

G10A U13A A14C A40C C62G and G10A U13A C24U A45C A65G C66G cannot be ordered by yeast fitness: at most 0.5 for the first, at most 0.5 for the second.

G10A U13A C29U C49G and G10A U13A C30U C55G G58C cannot be ordered by yeast fitness: at most 0.5 for the first, at most 0.5 for the second.

Going from G10A U13A G67C to G10A U13C C31G A57C, the yeast fitness rises from at most 0.5 to 0.587.

Going from G10A U13G C27U C46G A69C to G10A U16A A65U, the yeast fitness rises from 0.506 to 0.575.

G10A U16A G48A A65U and G10A U16A U28C A42C C66U cannot be ordered by yeast fitness: at most 0.5 for the first, at most 0.5 for the second.

First: G10A U16C U35C A40U
Second: G10A U19A
The yeast fitness of the first is lower: at most 0.5 for the first, 0.729 for the second.

First: G10A U19A A40C A42C G68C
Second: G10A U19A C46A
The yeast fitness of the first is higher: 0.582 for the first, 0.542 for the second.

First: G10A U19C G48A C49G
Second: G10A U26A
The yeast fitness of the first is lower: 0.56 for the first, 0.731 for the second.

Going from G10A U26A A43G A70U to G10A U26A C66U, the yeast fitness rises from at most 0.5 to 0.537.

First: G10A U26C
Second: G10A U26C A36G G56A
The yeast fitness of the first is higher: 0.736 for the first, at most 0.5 for the second.

Variant G10A U26C C29G C31U has a yeast fitness of at most 0.5.
